In the RNAGym collection of RNA variant scans (doi:10.1002/anie.201605470):

B1: Osa-1-4 twister ribozyme (parent)
chain: CCGCCUAACACUGCCAAUGCCGGUCCCAAGCCCGGAUAAAAGUGGAGGGGGCGG

Variants of: B1
Assay: self-cleavage, relative activity (ratio to wild type); higher = more cleavage; co-transcriptional
Method in brief: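 A DNA template for a 54-nucleotide Oryza sativa twister ribozyme was synthesised with 97 % wild-type base and 1 % of each other base at the 48 positions downstream of the cleavage site. It was transcribed in vitro for 2 h at 37 °C, allowing co-transcriptional self-cleavage, then reverse-transcribed with a template-switching oligonucleotide, PCR-amplified and deep-sequenced. Cleavage status was scored from reads with or without upstream sequence. Relative activity is fraction cleaved normalised to wild type.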

| Variant | self-cleavage |
| --- | --- |
| CCGCCUAACACGGCCAAUGCCGGUCCCAAGCCCGGAUAAAAUUGGAGGGGGCGG | 0.06 |
| CCGCCUAACACAGCCAAUGCCGGUCCCAAGCCCGGAUAAAAUUGGAGGGGGCGG | 0.06 |
| CCGCCUAACACUGCCAAGGCCGGUCCCAAGCCCGGAUAAAACUGGAGGGGGCGG | 0.32 |
| CCGCCUAACACUGCCAACGCCGGUCCCAAGCCCGGAUAAAACUGGAGGGGGCGG | 0.21 |
| CCGCCUAACACUGCCAAUGCCGGUCCCAAGCCCGGAUAAAAUUGGAGGGAGCGG | 0.32 |
| CCGCCUAACACUGCCAAUGCCGGUCCCAAGCCCGGAUAAAAUUGGAGGGCGCGG | 0.1 |
| CCGCCUAACACUGCCAAUGCCGGUCCCAAGCCCGGAUAAAAUUGGAGGGUGCGG | 0.12 |
| CCGCCUAACACUGCCAAUGCCGGUCCCAAGCCCGGAAAAAACUGGAGGGGGCGG | 0.21 |
| CCGCCUAACACUGCCAAUGCCGGUCCCAAGCCCGGACAAAACUGGAGGGGGCGG | 0.34 |
| CCGCCUAACACUGCCAAUGCCGGUCCCAAGCCCGGAGAAAACUGGAGGGGGCGG | 0.39 |
| CCGCCUAACACUGCCAAUGCCGGUCCCAAGCCCGGAUAAAAGUAGAGGAGGCGG | 0.07 |
| CCGCCUAACACUGCCAAUGCCGGUCCCAAGCCCGGAUAAAAGUAGAGGCGGCGG | 0.06 |
| CCGCCUAACACUGCCAAUGCCGGUCCCAAGCCCGGAUAAAAGUAGAGGUGGCGG | 0.07 |
| CCGCCUAACACUGCCAAUGCCGGUCCCAAGCCCGGAUAAAAGUAGAGGGGACGG | 0.79 |
| CCGCCUAACACUGCCAAUGCCGGUCCCAAGCCCGGAUAAAAGUAGAGGGGCCGG | 0.08 |
| CCGCCUAACACUGCCAAUGCCGGUCCCAAGCCCGGAUAAAAGUAGAGGGGUCGG | 0.28 |
| CCGCCUAACACGGCCAAUGCCGGUCCCAAGCCCGGAUAAAAGUAGAGGGGGCGG | 0.28 |
| CCGCCUAACACAGCCAAUGCCGGUCCCAAGCCCGGAUAAAAGUAGAGGGGGCGG | 0.65 |
| CCGCCUAACACCGCCAAUGCCGGUCCCAAGCCCGGAUAAAAGUAGAGGGGGCGG | 0.68 |
| CCGCCUAACACUGCCAAUGCCGGUCCCAAGCCCGGAUAAAACCGGAGGGGGCGG | 0.11 |
| CCGCCUAACACUGCCAAUGCCGGUCCCAAGCCCGGAUAAAACAGGAGGGGGCGG | 0.1 |
| CCGCCUAACACUGCCAAUGCCGGUCCCAAGCCCGGAUAAAACGGGAGGGGGCGG | 0.09 |
| CCGCCUAACACUGCCAAUGCCGGUCCCAAGCCCGGAUAAAAUUGAAGGGGGCGG | 0.05 |
| CCGCCUAACACUGCCAAUGCCGGUCCCAAGCCCGGAUAAAAUUGUAGGGGGCGG | 0.04 |
| CCGCCUAACACUGCCAAUGCCGGUCCCAAGCCCGGAUAAAAUUGCAGGGGGCGG | 0.03 |

| Variant | self-cleavage |
| --- | --- |
| CCGCCUAACACUGCCAAUGCCGGUCCCAAGCCCGGAUAAAAGUAGAGGGGGCCG | 0.1 |
| CCGCCUAACACUGCCAAUGCCGGUCCCAAGCCCGGAUAAAAGUAGAGGGGGCUG | 0.47 |
| CCGCCUAACACUGCCAAUGCCGGUCCCAAGCCCGGAUAAAAGUAGAGGGGGCAG | 0.83 |
| CCGCCUAACACUGCCAAUGCCGGUCCCAAGCCCGGAUAAAAGAGGAGGGGGCGG | 0.93 |
| CCGCCUAACACUGCCAAUGCCGGUCCCAAGCCCGGAUAAAAGCGGAGGGGGCGG | 0.64 |
| CCGCCUAACACUGCCAAUGCCGGUCCCAAGCCCGGAUAAAAGGGGAGGGGGCGG | 0.67 |
| CCGCCUAACACUGCCAAUGCCGGUCCCAAGCCCGGAUAAAAGUAGACGGGGCGG | 0.09 |
| CCGCCUAACACUGCCAAUGCCGGUCCCAAGCCCGGAUAAAAGUAGAAGGGGCGG | 0.13 |
| CCGCCUAACACUGCCAAUGCCGGUCCCAAGCCCGGAUAAAAGUAGAUGGGGCGG | 0.12 |
| CCGCCUAACACUGCCAAUGCCGGUCCCAAGCCCGGAUAAAAGUAGAGGGGGCGU | 0.94 |
| CCGCCUAACACUGCCAAUGCCGGUCCCAAGCCCGGAUAAAAGUAGAGGGGGCGA | 0.92 |
| CCGCCUAACACUGCCAAUGCCGGUCCCAAGCCCGGAUAAAAGUAGAGGGGGCGC | 0.93 |
| CCGCCUAACACUGCCAAUGCCGGUCCCAAGCCCGGAUAAAAGGAGAGGGGGCGG | 0.67 |
| CCGCCUAACACUGCCAAUGCCGGUCCCAAGCCCGGAUAAAAGCAGAGGGGGCGG | 0.1 |
| CCGCCUAACACUGCCAAUGCCGGUCCCAAGCCCGGAUAAAAGAAGAGGGGGCGG | 0.88 |
| CCGCCUAACACUGCCAAUGCCGGGCCCAAGCCCGGAUAAAACUGGAGGGGGCGG | 0.02 |
| CCGCCUAACACUGCCAAUGCCGGCCCCAAGCCCGGAUAAAACUGGAGGGGGCGG | 0.05 |
| CCGCCUAACACUGCCAAUGCCGGACCCAAGCCCGGAUAAAACUGGAGGGGGCGG | 0.05 |
| CCGCCUAACACUGCCAAUGCCGGUCCCAAGCCCGGAUAAAAGUAAAGGGGGCGG | 0.16 |
| CCGCCUAACACUGCCAAUGCCGGUCCCAAGCCCGGAUAAAAGUAUAGGGGGCGG | 0.07 |
| CCGCCUAACACUGCCAAUGCCGGUCCCAAGCCCGGAUAAAAGUACAGGGGGCGG | 0.07 |
| CCGCCUAACACUGCCAAUGCCGGCCCCAAGCCCGGAUAAAAGUAGAGGGGGCGG | 0.08 |
| CCGCCUAACACUGCCAAUGCCGGGCCCAAGCCCGGAUAAAAGUAGAGGGGGCGG | 0.03 |
| CCGCCUAACACUGCCAAUGCCGGACCCAAGCCCGGAUAAAAGUAGAGGGGGCGG | 0.06 |
